Experimental data of several laboratories.
Compare with care: the assays were run in different laboratories.
Target: Calcium/calmodulin-dependent protein kinase kinase 1 (CAMKK1, Homo sapiens, UniProt Q8N5S9)

SMILES	effect on	technique	tested at	remaining binding
O=C(Nc1cccnn1)N1CC(C/C=C/c2cncc(Oc3ccc(C(F)(F)F)cn3)n2)C1	cell-free assay	competition with immobilised ligand	1 µM	100%
COc1ncc2cc3ccccc3nc2c1C#N	cell-free assay	competition with immobilised ligand	5 µM	87%
O=C(NCCCN1CCOCC1)c1ccc(Nc2nccc(-c3cc4ccccc4s3)n2)cc1	binding	competition with immobilised ligand	1 µM	80%
C[C@H]1CCN(c2nccc(-c3cnn4ncccc34)n2)C1	binding	–	1 µM	91%
c1cncc(-c2cccc(Nc3nccc(NC4CCCCC4)n3)c2)c1	binding	competition with immobilised ligand	10 µM	68%
CNCc1ccccc1-c1csc([C@@H](C)Nc2nc(C)nc3cc(OC)c(OC)cc23)c1	cell-free assay	competition with immobilised ligand	1 µM	100%
c1cnn2ncc(-c3ccnc(N4CCC45COC5)n3)c2c1	binding	–	1 µM	97%
O=C(NCC1CCOCC1)c1n[nH]cc1NC(=O)c1c(F)cccc1F	binding	competition with immobilised ligand	1 µM	88%
Cc1cc(C)c(-n2ccn3nc(-c4cccnc4)cc23)cc1NC(=O)c1cc(C#N)cc(S(F)(F)(F)(F)F)c1	cell-free assay	competition with immobilised ligand	0.1 µM	93.6%
CN(C)c1ncc(F)c(-c2cnn3ncccc23)n1	binding	–	1 µM	90%
CC(=O)N1CCC(c2ccc(C(=O)NC(=N)N)cc2C(F)(F)F)CC1	cell-free assay	competition with immobilised ligand	1 µM	100%
C=CC(=O)N1CCC(C(=O)NCC(=O)N2CCN(c3nc(-c4cnc(N)nc4C(F)F)nc(N4CCOCC4)n3)CC2)CC1	binding	competition with immobilised ligand	1 µM	96%
CCN1CCN(Cc2ccc(C(=O)Nc3ccc(C)c(Oc4ccc5c(c4)CC(=O)N5)c3)cc2C(F)(F)F)CC1	binding	competition with immobilised ligand	1 µM	100%
F[C@@H]1CCN(c2nccc(-c3cnn4ncccc34)n2)C1	binding	–	1 µM	100%
CNC(=O)[C@@H]1CC[C@@H](n2c(-c3ccc4cnccc4c3)nc3ccc(C(=O)NCc4cccc(C(N)=O)c4)cc32)C1	binding	competition with immobilised ligand	1 µM	94%
CN(c1nccc(-c2cnn3ncccc23)n1)C1CC1	binding	–	1 µM	100%
O=C(NCCCN1CCOCC1)c1ccc(Nc2ncc(Cl)c(-c3ccc(Cl)s3)n2)cc1	binding	competition with immobilised ligand	1 µM	73%
CNC(=O)c1ccc(Nc2ncc(C(F)(F)F)c(NCc3nccnc3N(C)S(C)(=O)=O)n2)cc1	cell-free assay	competition with immobilised ligand	0.1 µM	75%
Cc1cnn2ncc(-c3ccnc(N(C)C)n3)c2c1	binding	–	1 µM	84%
O=C(Nc1cnc(Oc2ccc(F)cc2)nc1)N1CCc2ncccc2[C@@H]1c1ccc(F)cc1	cell-free assay	competition with immobilised ligand	1 µM	92%
N[C@H]1CCN(c2nccc(-c3cnn4ncccc34)n2)C1	binding	–	1 µM	100%
Cc1cnc(Nc2ccc(C(=O)N3CCC(N4CCCC4)CC3)cc2)nc1-c1cc2ccccc2s1	binding	competition with immobilised ligand	1 µM	79%
